Legend:
[1] = test system: Presenilin-1 (Homo sapiens), P49768 [L166P]; assay: Reduction of human PS1 L166P mutant-induced amyloid beta-40 level in CHO cells overexpressing human APP751 at 0.1 nM after 24 hrs by liquid phase electrochemiluminescence assay relative to control; format: cell-based; parameters: scale not given: the % may be the effect or the level left
Procedure, shortened: (§1)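 APP751 CHO cells stably expressing PS1-ΔExon9, PS1-L166P or PS1-WT, cultured in parallel in serum-containing medium. Treated 24 h with increasing γ-secretase inhibitor concentrations or DMSO. Conditioned-media Abeta40/Abeta42 quantified by LPECL against synthetic peptide standards (16–2000 pg/ml). Duplicates normalized to DMSO. n = 3, one-way ANOVA with Dunnett's test versus PS1-WT.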

[2] = biological target: Presenilin-1 (Homo sapiens) (UniProt P49768); assay: Reduction of human wild type PS1-induced amyloid beta40 level in CHO cells overexpressing human APP751 at 0.5 nM after 24 hrs by liquid phase electrochemiluminescence assay relative to control; format: cell-based; parameters: scale not given: the % may be the effect or the level left
Mus musculus [3] = assay: Reduction of amyloid beta-42 level in Tg2576 mouse brain at 10 mg/kg, po after 3 hrs by ELISA; format: functional
Procedure, shortened: (§2)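 Mice given one oral 10 mg/kg dose in 0.5% tylose, or vehicle alone; the lines cover 5-month-old Tg2576 (Swedish APP) mice and 2-month-old APPPS1 (Swedish APP + human PS1-L166P, Thy-1 promoter) mice. Killed 3 h post-dose. Brain homogenized in Tris buffer with 0.2% Triton X-100 and spun 1 h at 200,000 x g. Soluble supernatant Abeta40 (6E10 capture) and Abeta42 measured by sandwich ELISA. n = 4–6, paired t-test.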

Mus musculus [4] = assay: Reduction of amyloid beta-40 level in Swedish APP and human PS1-L166P APPPS1 transgenic mouse brain at 10 mg/kg, po after 3 hrs by ELISA relative to control; format: functional; parameters: scale not given: the % may be the effect or the level left; procedure, shortened: as §2
[5] = test system: Presenilin-1 (Homo sapiens), P49768 [L166P]; assay: Reduction of human PS1 L166P mutant-induced amyloid beta42 level in CHO cells overexpressing human APP751 at 0.2 nM after 24 hrs by liquid phase electrochemiluminescence assay relative to control; format: cell-based; parameters: scale not given: the % may be the effect or the level left; procedure, shortened: as §1
CHO [6] = assay: Reduction of human PS1 delta exon9 mutant-induced amyloid beta42 level in CHO cells overexpressing human APP751 at 0.1 nM after 24 hrs by liquid phase electrochemiluminescence assay relative to control; format: cell-based; parameters: scale not given: the % may be the effect or the level left
Mus musculus [7] = assay: Reduction of amyloid beta-42 level in Tg2576 mouse brain at 10 mg/kg, po after 3 hrs by ELISA relative to control; format: functional; parameters: scale not given: the % may be the effect or the level left; procedure, shortened: as §2
[8] = test system: Presenilin-1 (Homo sapiens), P49768 [L166P]; assay: Reduction of human PS1 L166P mutant-induced amyloid beta42 level in CHO cells overexpressing human APP751 at 0.1 nM after 24 hrs by liquid phase electrochemiluminescence assay relative to control; format: cell-based; parameters: scale not given: the % may be the effect or the level left; procedure, shortened: as §1
CHO [9] = assay: Reduction of human PS1 delta exon9 mutant-induced amyloid beta42 level in CHO cells overexpressing human APP751 at 0.5 nM after 24 hrs by liquid phase electrochemiluminescence assay relative to control; format: cell-based; parameters: scale not given: the % may be the effect or the level left
Mus musculus [10] = assay: Reduction of amyloid beta-40 level in Tg2576 mouse brain at 10 mg/kg, po after 3 hrs by ELISA relative to control; format: functional; parameters: scale not given: the % may be the effect or the level left; procedure, shortened: as §2
[11] = biological target: Presenilin-1 (Homo sapiens) (UniProt P49768); assay: Reduction of human wild type PS1-induced amyloid beta-40 level in CHO cells overexpressing human APP751 at 0.2 nM after 24 hrs by liquid phase electrochemiluminescence assay relative to control; format: cell-based; parameters: scale not given: the % may be the effect or the level left
Mus musculus [12] = assay: Reduction of amyloid beta42 level in Swedish APP and human PS1-L166P APPPS1 transgenic mouse brain at 10 mg/kg, po after 3 hrs by ELISA relative to control; format: functional; parameters: scale not given: the % may be the effect or the level left; procedure, shortened: as §2
[13] = biological target: Presenilin-1 (Homo sapiens) (UniProt P49768); assay: Reduction of human wild type PS1-induced amyloid beta-40 level in CHO cells overexpressing human APP751 at 0.1 nM after 24 hrs by liquid phase electrochemiluminescence assay relative to control; format: cell-based; parameters: scale not given: the % may be the effect or the level left
Mus musculus [14] = assay: Reduction of amyloid beta-42 level in Swedish APP and human PS1-L166P APPPS1 transgenic mouse brain at 10 mg/kg, po after 3 hrs by ELISA; format: functional; procedure, shortened: as §2
[15] = Reduction of human PS1 delta exon9 mutant-induced amyloid beta-40 level in CHO cells overexpressing human APP751after 24 hrs by liquid phase electrochemiluminescence assay relative to control; format: cell-based
CHO [16] = assay: Reduction of human PS1 delta exon9 mutant-induced amyloid beta-40 level in CHO cells overexpressing human APP751 at 0.2 nM after 24 hrs by liquid phase electrochemiluminescence assay relative to control; format: cell-based; parameters: scale not given: the % may be the effect or the level left; procedure, shortened: as §1
[17] = Reduction of human PS1 delta exon9 mutant-induced amyloid beta-42 level in CHO cells overexpressing human APP751after 24 hrs by liquid phase electrochemiluminescence assay relative to control; format: cell-based
CHO [18] = assay: Reduction of human PS1 delta exon9 mutant-induced amyloid beta42 level in CHO cells overexpressing human APP751 at 0.2 nM after 24 hrs by liquid phase electrochemiluminescence assay relative to control; format: cell-based; parameters: scale not given: the % may be the effect or the level left
Mus musculus [19] = assay: Reduction of amyloid beta-40 level in Swedish APP and human PS1-L166P APPPS1 transgenic mouse brain at 10 mg/kg, po after 3 hrs by ELISA; format: functional; procedure, shortened: as §2
CHO [20] = assay: Reduction of human PS1 delta exon9 mutant-induced amyloid beta-40 level in CHO cells overexpressing human APP751 at 0.1 nM after 24 hrs by liquid phase electrochemiluminescence assay relative to control; format: cell-based; parameters: scale not given: the % may be the effect or the level left; procedure, shortened: as §1
[21] = test system: Presenilin-1 (Homo sapiens), P49768 [L166P]; assay: Reduction of human PS1 L166P mutant-induced amyloid beta40 level in CHO cells overexpressing human APP751 at 0.5 nM after 24 hrs by liquid phase electrochemiluminescence assay relative to control; format: cell-based; parameters: scale not given: the % may be the effect or the level left; procedure, shortened: as §1
CHO [22] = assay: Reduction of human PS1 delta exon9 mutant-induced amyloid beta40 level in CHO cells overexpressing human APP751 at 0.5 nM after 24 hrs by liquid phase electrochemiluminescence assay relative to control; format: cell-based; parameters: scale not given: the % may be the effect or the level left
[23] = test system: Presenilin-1 (Homo sapiens), P49768 [L166P]; assay: Reduction of human PS1 L166P mutant-induced amyloid beta40 level in CHO cells overexpressing human APP751 at 0.2 nM after 24 hrs by liquid phase electrochemiluminescence assay relative to control; format: cell-based; parameters: scale not given: the % may be the effect or the level left; procedure, shortened: as §1
[24] = test system: Presenilin-1 (Homo sapiens), P49768 [L166P]; assay: Reduction of human PS1 L166P mutant-induced amyloid beta42 level in CHO cells overexpressing human APP751 at 0.5 nM after 24 hrs by liquid phase electrochemiluminescence assay relative to control; format: cell-based; parameters: scale not given: the % may be the effect or the level left; procedure, shortened: as §1
[25] = biological target: Presenilin-1 (Homo sapiens) (UniProt P49768); assay: Reduction of human wild type PS1-induced amyloid beta42 level in CHO cells overexpressing human APP751 at 0.1 nM after 24 hrs by liquid phase electrochemiluminescence assay relative to control; format: cell-based; parameters: scale not given: the % may be the effect or the level left
Mus musculus [26] = assay: Reduction of amyloid beta40 level in Tg2576 mouse brain at 10 mg/kg, po after 3 hrs by ELISA; format: functional; procedure, shortened: as §2
[27] = biological target: Presenilin-1 (Homo sapiens) (UniProt P49768); assay: Reduction of human wild type PS1-induced amyloid beta-42 level in CHO cells overexpressing human APP751 at 0.5 nM after 24 hrs by liquid phase electrochemiluminescence assay relative to control; format: cell-based; parameters: scale not given: the % may be the effect or the level left
[28] = biological target: Presenilin-1 (Homo sapiens) (UniProt P49768); assay: Reduction of human wild type PS1-induced amyloid beta42 level in CHO cells overexpressing human APP751 at 0.2 nM after 24 hrs by liquid phase electrochemiluminescence assay relative to control; format: cell-based; parameters: scale not given: the % may be the effect or the level left

Activity [1]: 66.6%
Activity [2]: 5.6%
Activity [5]: 57.7%
Activity [8]: 85.2%
Activity [11]: 15.8%
Activity [13]: 64.2%
EC50 [15]: 0.358 nM
EC50 [17]: 0.352 nM
Activity [21]: 11.7%
Activity [23]: 36.2%
Activity [24]: 28.7%
Activity [25]: 71%
Activity [27]: 4.75%
Activity [28]: 18.8%
SMILES: C[C@H](NC(=O)[C@@H](O)c1cc(F)cc(F)c1)C(=O)N[C@@H]1C(=O)N(C)c2ccccc2-c2ccccc21
Activity (Mus musculus [3]): 0.21 pmol/g
Activity (Mus musculus [4]): 81.2%
Activity (CHO [6]): 94.4%
Activity (Mus musculus [7]): 89%
Activity (CHO [9]): 26.5%
Activity (Mus musculus [10]): 85%
Activity (Mus musculus [12]): 17.1%
Activity (Mus musculus [14]): 2.9 pmol/g
Activity (CHO [16]): 72.9%
Activity (CHO [18]): 72%
Activity (Mus musculus [19]): 0.42 pmol/g
Activity (CHO [20]): 92.6%
Activity (CHO [22]): 26.7%
Activity (Mus musculus [26]): 1.23 pmol/g

From ChEMBL document CHEMBL1156480, “Insensitivity to Abeta42-lowering nonsteroidal anti-inflammatory drugs and gamma-secretase inhibitors is common among aggressive presenilin-1 mutations” (J Biol Chem, 2007)
